Screening data from PubChem BioAssay.
NRP1-CendR mod = NRP-1/CendR interaction modulation. 360,000 tested, 0.85% active. FAM-RPARPAR peptide binding to NRP-1, fluorescence polarization. inhibition, % at 25 µM. O14786;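 active = inhibition or corrected inhibition above about 18%, plus a signal ratio from 0.5 to 1.5, limit read from the data, passing the limit was not always enough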
Myeloid diff MLP = promotes myeloid progenitor differentiation; ER-HoxA9 myeloid progenitors, lysozyme-GFP differentiation, flow cytometry; calls only at 10 µM; 360,000 tested, 1% active;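 active = normalized GFP-positive differentiation at or above the plate's own cutoff, the solvent-only control mean plus 3 SD; inconclusive = no clear call, values can overlap the other calls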;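 also: cells exposed to compound for four days before flow analysis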
ATG4B inh = inhibitors of human ATG4B cysteine protease | AID 504462 | inhibition, % at 8.33 µM | 340,000 tested, 0.51% active | ATG4B cleavage of LC3-PLA2, NBD-HPC fluorescence, 1 h; in the data active = inhibition above about 40%
Target sequence (Q9Y4P1 whole entry, looked up): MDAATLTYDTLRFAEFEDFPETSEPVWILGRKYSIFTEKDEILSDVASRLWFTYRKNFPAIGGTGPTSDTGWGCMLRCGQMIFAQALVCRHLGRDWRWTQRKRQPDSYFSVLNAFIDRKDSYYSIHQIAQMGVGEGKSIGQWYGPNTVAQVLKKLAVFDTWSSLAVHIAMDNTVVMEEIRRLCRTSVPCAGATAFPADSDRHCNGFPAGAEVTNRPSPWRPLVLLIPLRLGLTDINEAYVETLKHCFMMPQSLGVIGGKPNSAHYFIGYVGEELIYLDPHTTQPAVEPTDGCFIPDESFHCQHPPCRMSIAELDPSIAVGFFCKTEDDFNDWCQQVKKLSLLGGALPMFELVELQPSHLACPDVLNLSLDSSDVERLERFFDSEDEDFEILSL
ABCB6 inh 2 = human ABCB6 transporter inhibition. K562-ABCB6 porphyrin accumulation, flow cytometry, 1 h; stronger effect = lower value. fluorescence ratio to DMSO, % at 10 µM. 360,000 tested, 0.19% active;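 active = fluorescence ratio to DMSO below 75%, the collection mean minus 3 SD; inconclusive = too few cells collected in the well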;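 also: signal is porphyrin accumulated inside mitochondria; 100% equals median channel fluorescence of DMSO control wells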
Arr AP2 block = blocks beta-arrestin peptide binding to AP2 adaptin; FITC-arrestin peptide / GST-AP2 beads, flow cytometry; AP2 beta2 appendage carries R879A mutation; 340,000 tested, 0.31% active; inhibition, % at 10 µM;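 active = inhibition above a set limit, near 3 SD of compounds lacking own fluorescence, cut at about 54% in these data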;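 also: plate controls were DMSO wells for no effect and 5 µM unlabelled arrestin peptide for full effect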
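Material – GST-tagged AP2 beta2-adaptin appendage (R879A) on 4 µm glutathione beads · Probe or stimulus – fluorescein-tagged arrestin peptide at 50 nM final · Timing – 12 min plus 1 h, RT · Detection – bead flow cytometry, FITC channel · Read-out basis – inhibition as reduced fluorescein signal on beads, percent · Medium – PBS plus Tween 20 (0.05%) and BSA (0.1%)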
Granule exo inh = lytic granule exocytosis inhibition; TALL-104 LAMP-1 surface exposure, flow cytometry; cells stimulated with thapsigargin and PMA; inhibition, % at 10 µM; 360,000 tested, 0.66% active;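 active = inhibition above about 55%, limit read from the data; inconclusive = no clear call, values can overlap the other calls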
Granule exo CP1 = lytic granule exocytosis inhibition; inhibition, % at 10 µM; 1,500 tested, 11% active; TALL-104 cells, LAMP-1 externalization, flow cytometry; stimulated with PMA plus thapsigargin; AID 651954; shares compounds with Granule exo inh; in the data active = inhibition above about 60%;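 also: 0% = stimulated vehicle wells and 100% = unstimulated wells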
Numbers without * were called inactive; i = inactive; ? = inconclusive; / = not tested or not shown. Rows were chosen to be rich in hits. Some 3.3% of all compounds tested hit in one or more screens of this group.

SMILES	NRP1-CendR mod	Myeloid diff MLP	ATG4B inh	ABCB6 inh 2	Arr AP2 block	Granule exo inh	Granule exo CP1
COCCNC(=S)N(CCc1c(C)[nH]c2ccc(Cl)cc12)Cc1cccs1	4	i	2	91	8	104*	5
COc1cc(NC(=O)c2cc(OC)c(OC)c(OC)c2)c2ncccc2c1	10	i	-1	101	-4	94*	25
O=C1Nc2ccccc2Nc2ccc([N+](=O)[O-])cc21	7	i	2	92	-13	-3	/
O=C(NCc1ccccc1Cl)c1cc(C(=O)C2CC2)c[nH]1	13	i	-1	87	-1	61*	-13
COc1cc(CN2CCCC(C(=O)c3ccc4c5c(cccc35)CC4)C2)cc(OC)c1O (centres undefined)	-10	i	2	101	28	73*	2
c1ccc(C(NCCNC(c2ccccc2)c2ccccc2)c2ccccc2)cc1	-1	i	2	101	-16	80*	3
CCOc1cc(C(=O)OCC(=O)c2c(N)n(C)c(=O)n(C)c2=O)cc(OCC)c1OCC	2	i	0	104	-3	8	/
CN1/C(=C\C(=O)C(F)F)C(C)(C)c2ccccc21	9	i	3	96	-6	0	/
COc1ccccc1CN1CCNC(=O)C1CC(=O)NCCC1=CCCCC1 (centres undefined)	-6	i	-10	104	2	-2	/
CCSC1=N/C(=C\c2ccc(C(=O)O)cc2)C(=O)S1	-19	i	-5	91	-6	0	/
CS(=O)(=O)N1N=C(c2ccco2)CC1c1ccc(Cl)cc1Cl (centres undefined)	0	i	2	91	17	-6	/
CCOC(=O)C1(Cc2ccccc2)CCN(Cc2cc(OC)c3c(c2)OCO3)CC1	6	i	4	103	1	60*	-4
COc1ccc(C(C)=O)cc1COC(=O)c1cc2ccccc2cc1O	-3	i	-10	97	28	91*	-5
O=C(c1ccc(-c2ccccc2Cl)o1)N1CCCCCCC1	2	i	21	98	3	-4	/
Cc1nnn(C23CC4CC(CC(CC(=O)Nc5ccc(C)c(C)c5)(C4)C2)C3)n1	-7	i	1	98	-3	5	/
CC1(C)CC(NC(=O)C23CCC(C)(C2Br)C3(C)C)CC(C)(C)N1 (centres undefined)	8	i	12	101	1	0	/
Cc1cccn2c(=O)c3cc(C(=O)NC4CCCC4)c(=N)n(CCc4ccccc4)c3nc12	-81	?	-21	91	14	69*	-3
CCOc1ccc(S(=O)(=O)Nc2cc(NS(=O)(=O)c3ccc(OCC)cc3)cc(C(=O)O)c2)cc1	-29	i	-1	103	14	13	/
O=c1[nH]c(COc2ccccc2)nc2ccccc12	-3	i	0	94	-1	-12	/
CN(C)c1ccc(NC(=O)COC(=O)c2ccc3c(c2)OCO3)cc1	2	/	2	97	4	-8	/
COc1ccc(/C=N/n2c(-c3ccc(C)cc3)n[nH]c2=S)cc1OC	5	i	-7	102	13	0	/
O=C(NCCc1ccc(Cl)cc1)c1ccc2[nH]c(=O)c(=O)[nH]c2c1	-7	i	-7	99	3	-2	/
O=C(Nc1ccccc1)Nc1ccccn1	14	i	-9	102	-1	-2	/
CN(CC1COc2ccccc2O1)C(=O)c1ccc(Cl)c(S(=O)(=O)N2CCCCCC2)c1 (centres undefined)	2	i	1	98	26	-3	/
O=C(CC1CCCCC1)NCc1ccccc1Cl	0	i	3	103	-20	-2	/
SMILES	NRP1-CendR mod	Myeloid diff MLP	ATG4B inh	ABCB6 inh 2	Arr AP2 block	Granule exo inh	Granule exo CP1
Cc1cccc(-c2noc(CNC(=O)c3ccc4c(c3)OCO4)n2)c1	-39	i	-2	103	-2	56*	-6
Fc1cccc(Cc2c(-c3ccco3)nc3ccc(Cl)cn23)c1	-10	i	/	105	/	58*	-11
CN(C)S(=O)(=O)c1ccc(N2CCCC2)c(C(=O)Nc2ccccc2)c1	5	i	8	101	-2	3	/
COc1ccc(C(=O)Nc2ccc(Cl)cc2C(=O)NCc2ccco2)cc1OC	-4	i	-11	103	0	60*	44
COc1ccc(NC(=O)CN(C)CC(=O)NC2CCCCC2C)cc1 (centres undefined)	15	i	-10	101	-12	-6	/
O=P(O)(C(O)c1ccccc1)C(O)c1ccccc1 (centres undefined)	-7	i	3	100	24	-1	/
Oc1ccccc1CN1CCCC(N2CCN(c3cccc(C(F)(F)F)c3)CC2)C1 (centres undefined)	-3	i	6	100	42	68*	-11
Cc1cc[n+]2n1CC(O)C2 (centres undefined)	-1	i	5	95	30	0	/
COc1cc(Sc2ccc(C)cc2)c(OC)cc1N	-4	i	-2	103	5	94*	-12
COc1ccc(Cl)cc1-c1nc(SCC(=O)N(C)CCC#N)n[nH]1	3	i	-15	98	15	2	/
C=CCc1ccc(OCc2ccc(C(=O)Nc3ccc(NC(C)=O)cc3)o2)c(OC)c1	-11	i	-5	99	-9	9	/
Cc1cn2c(=O)c(C(=O)NCc3ccc4c(c3)OCO4)cnc2s1	6	i	-3	98	-11	59*	-10
Cc1ccc2nc(-c3ccc(N4C(=O)CC(N5CCN(CCO)CC5)C4=O)cc3)sc2c1 (centres undefined)	0	i	-3	98	2	66*	62*
O=C1OC(c2ccccc2)(c2cc(Br)ccc2O)c2ccccc21 (centres undefined)	1	i	8	89	1	103*	99*
CCOc1ccc(N(CC(=O)NCCc2ccc(C)cc2)S(=O)(=O)c2c(C)noc2C)cc1	-24	i	13	106	1	79*	-3
CCOC(=O)Nc1nc(-c2ccc(F)cc2F)cs1	2	i	0	101	13	65*	-14
COc1ccccc1C(=O)NCC1(c2ccccc2)CCCC1	13	i	14	98	18	80*	-1
COc1ccccc1C(=O)Nc1c2c(nn1-c1cccc(C)c1C)CS(=O)(=O)C2	2	i	-6	97	43	71*	-1
Cc1ccc(OCC(=O)Nc2cccc(S(=O)(=O)N3CCCCC3)c2)c([N+](=O)[O-])n1	-1	i	-7	97	48	3	/
